Consider 28 compounds from ChEMBL document CHEMBL4118063, “Design, synthesis and evaluation of aromatic heterocyclic derivatives as potent antifungal agents” (Eur J Med Chem, 2017).

Data set [1] concerns Candida albicans. Put plainly: Antifungal activity against Candida albicans CPCC 400523 by broth microdilution method. The class given is functional. The essentials:
(§1)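 Serial twofold-style dilution in growth medium per NCCLS broth microdilution guidelines. Compounds dissolved in DMSO before dilution. Fluconazole and itraconazole served as positive controls. MIC was read as the lowest concentration that prevents visible fungal growth.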
In general terms: Broth dilution looks for growth in wells or tubes with falling amounts of substance.

Data set [2] deals with Cryptococcus neoformans. In words: Antifungal activity against Cryptococcus neoformans cgmcc 2.3161 by broth microdilution method. The class given is functional. The essentials:
as §1

Data set [3] deals with Candida tropicalis. In words: Antifungal activity against Candida tropicalis cgmcc 2.3739 by broth microdilution method. The class given is functional. The essentials:
as §1

The test system of data set [4] is Candida albicans. Put plainly: Antifungal activity against Candida albicans ATCC SC5314 by broth microdilution method. The data set is classed as functional. The essentials: as §1
Data set [5] has as its system Aspergillus fumigatus. Put plainly: Antifungal activity against Aspergillus fumigatus GIM 3.524 by broth microdilution method. The data set is classed as functional. The essentials: as §1
Data set [6] has as its system Candida albicans. In words: Antifungal activity against fluconazole-resistant Candida albicans strain 103 by broth microdilution method. The class given is functional. The essentials: (§2)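 Broth serial dilution in 96-well plates per NCCLS guidelines; compounds dissolved in DMSO and serially diluted into growth medium; MIC taken as lowest concentration inhibiting visible fungal growth. Fluconazole-resistant clinical C. albicans isolates 100 and 103; fluconazole and itraconazole as positive controls.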

The subject of data set [7] is Candida albicans. In words: Antifungal activity against fluconazole-resistant Candida albicans strain 100 by broth microdilution method. The data set is classed as functional. The essentials: as §2
Data set [8] can be described thus: Metabolic stability in human plasma assessed as parent compound remaining at 120 mins. The data set is classed as ADME, cell-free. To be noted: read-out: Stability.
The nature of data set [9]: Metabolic stability in human plasma assessed as parent compound remaining at 60 mins. The data set is classed as ADME, cell-free. To be noted: read-out: Stability.

SMILES strings stand for the structures. Converted amounts (≈) assume the structure as drawn.

`CC(C)OC(=O)[C@H](Cn1ccnc1)NC(=O)c1ccc(-c2ccccc2F)cc1`: the minimal inhibitory concentration (MIC) (as a rule, the smallest concentration in the dilution series that meets the test's criterion for growth inhibition) in data set [1] is 0.25 µg/mL (≈ 0.632 µM); in data set [2], 1 µg/mL (≈ 2.53 µM); in data set [3] it was 0.0625 µg/mL (≈ 0.158 µM); in data set [4], 0.0625 µg/mL (≈ 0.158 µM); in data set [5] it was greater than 16 µg/mL.

For `CC(C)COC(=O)[C@H](Cn1ccnc1)NC(=O)c1coc(-c2ccccc2)n1`, the MIC in data set [1] is greater than 16 µg/mL; in data set [2], greater than 16 µg/mL; in data set [3], 4 µg/mL (≈ 10.5 µM); in [4], greater than 16 µg/mL; in data set [5], greater than 16 µg/mL.

On to `Cc1cc(C(=O)N[C@@H](Cn2ccnc2)C(=O)OCC(C)C)nn1-c1ccccc1`, for which the MIC in data set [1] was greater than 16 µg/mL; in data set [2] it was greater than 16 µg/mL; in [3], 4 µg/mL (≈ 10.1 µM); in [4], greater than 16 µg/mL; in data set [5] it was greater than 16 µg/mL.

`CC(C)COC(=O)[C@H](Cn1ccnc1)NC(=O)c1cc(-c2ccccc2)on1`: the minimal inhibitory concentration (MIC) in data set [1] was 1 µg/mL (≈ 2.61 µM); in [2] it was 0.25 µg/mL (≈ 0.654 µM); in data set [3] it was 0.0312 µg/mL (≈ 0.0817 µM); in data set [4], 0.0625 µg/mL (≈ 0.163 µM); in data set [5], 4 µg/mL (≈ 10.5 µM).

As for `Cc1ccc(-c2cc(C(=O)N[C@@H](Cn3ccnc3)C(=O)OC(C)C)no2)cc1`, the minimum inhibitory concentration (MIC) in [1] worked out at 0.5 µg/mL (≈ 1.31 µM); in data set [2], 2 µg/mL (≈ 5.23 µM); in data set [3] it was 0.0312 µg/mL (≈ 0.0817 µM); in data set [4], 0.25 µg/mL (≈ 0.654 µM); in data set [5], 8 µg/mL (≈ 20.9 µM).

Regarding `CC(C)COC(=O)[C@H](Cn1ccnc1)NC(=O)c1cc(-c2ccccc2F)on1`, the minimal inhibitory concentration (MIC) in [1] was 0.125 µg/mL (≈ 0.312 µM); in [6], 0.5 µg/mL (≈ 1.25 µM); in [7] it was 0.125 µg/mL (≈ 0.312 µM); in data set [2] it was 0.25 µg/mL (≈ 0.624 µM); in data set [3], 0.0312 µg/mL (≈ 0.078 µM); in [4], 0.0312 µg/mL (≈ 0.078 µM). Further, it took 4 µg/mL (≈ 9.99 µM) to inhibit growth in data set [5] (MIC). The remaining at 2 h in data set [8] came to 61.4%. For the same compound, the remaining at 1 h in [9] came out at 74.6%.

In the case of `CC(C)COC(=O)[C@H](Cn1ccnc1)NC(=O)c1cc(-c2ccc(F)cc2)on1`, the MIC in data set [1] came to 2 µg/mL (≈ 4.99 µM); in data set [2] it was 0.5 µg/mL (≈ 1.25 µM); in [3], 0.0312 µg/mL (≈ 0.078 µM); in data set [4], 0.5 µg/mL (≈ 1.25 µM); in data set [5], 8 µg/mL (≈ 20 µM).

With `CC(C)OC(=O)[C@H](Cn1ccnc1)NC(=O)c1cc(-c2ccc(Br)cc2)on1`, the minimum inhibitory concentration (MIC) in data set [1] was 0.25 µg/mL (≈ 0.559 µM); in [2], 2 µg/mL (≈ 4.47 µM); in data set [3], 0.0312 µg/mL (≈ 0.0699 µM); in [4] it was 0.0625 µg/mL (≈ 0.14 µM); in data set [5] it was greater than 16 µg/mL.

`CC(C)OC(=O)[C@H](Cn1ccnc1)NC(=O)c1ccc(-c2ccccc2)nc1`: the MIC in [1] is 4 µg/mL (≈ 10.6 µM); in [2], 16 µg/mL (≈ 42.3 µM); in [3], 1 µg/mL (≈ 2.64 µM); in [4] it was 2 µg/mL (≈ 5.28 µM); in data set [5] it was greater than 16 µg/mL.

As to `Cc1nc(-c2ccccc2)sc1C(=O)N[C@@H](Cn1ccnc1)C(=O)OC(C)C`, the minimal inhibitory concentration (MIC) was 2 µg/mL (≈ 5.02 µM) in data set [1]; 16 µg/mL (≈ 40.2 µM) in [2]; 0.25 µg/mL (≈ 0.627 µM) in data set [3]; 2 µg/mL (≈ 5.02 µM) in [4]; greater than 16 µg/mL in data set [5].

In the case of `Cc1nc(-c2ccccc2)sc1C(=O)N[C@@H](Cn1ccnc1)C(=O)OCC(C)C`, the minimal inhibitory concentration (MIC) in [1] was 1 µg/mL (≈ 2.42 µM); in data set [2], 8 µg/mL (≈ 19.4 µM); in data set [3] it was 0.125 µg/mL (≈ 0.303 µM); in [4], 0.25 µg/mL (≈ 0.606 µM); in data set [5], greater than 16 µg/mL.

Turning to `CC(C)COC(=O)[C@H](Cn1ccnc1)NC(=O)c1nc(-c2ccccc2)cs1`, the MIC in data set [1] is greater than 16 µg/mL; in data set [2], 2 µg/mL (≈ 5.02 µM); in [3], 0.125 µg/mL (≈ 0.314 µM); in data set [4], greater than 16 µg/mL; in data set [5], greater than 16 µg/mL.

Consider `CC(C)OC(=O)[C@H](Cn1ccnc1)NC(=O)c1coc(-c2ccccc2)n1`, for which the MIC in data set [1] is greater than 16 µg/mL; in data set [2], greater than 16 µg/mL; in data set [3], 8 µg/mL (≈ 21.7 µM); in data set [4], greater than 16 µg/mL; in data set [5], greater than 16 µg/mL.

For `CC(C)OC(=O)[C@H](Cn1ccnc1)NC(=O)c1csc(-c2ccccc2)n1`, the MIC in data set [1], in data set [2], in data set [3], in data set [4] and in data set [5] was greater than 16 µg/mL each time.

As for `Cc1ccc(-c2cc(C(=O)N[C@@H](Cn3ccnc3)C(=O)OCC(C)C)no2)cc1`, the minimum inhibitory concentration (MIC) in data set [1] came to 0.5 µg/mL (≈ 1.26 µM); in data set [2] it was 0.5 µg/mL (≈ 1.26 µM); in data set [3], 0.0312 µg/mL (≈ 0.0788 µM); in data set [4] it was 0.125 µg/mL (≈ 0.315 µM); in data set [5] it was 8 µg/mL (≈ 20.2 µM).

With `CC(C)OC(=O)[C@H](Cn1ccnc1)NC(=O)c1cc(-c2ccccc2)on1`, the MIC was 0.5 µg/mL (≈ 1.36 µM) in data set [1]; 0.5 µg/mL (≈ 1.36 µM) in data set [2]; 0.0625 µg/mL (≈ 0.17 µM) in data set [3]; 0.25 µg/mL (≈ 0.679 µM) in data set [4]; 4 µg/mL (≈ 10.9 µM) in [5].

Regarding `CC(C)COC(=O)[C@H](Cn1ccnc1)NC(=O)c1ccc(-c2ccccc2)s1`, the minimum inhibitory concentration (MIC) is 4 µg/mL (≈ 10.1 µM) in data set [1]; greater than 16 µg/mL in data set [2]; 0.125 µg/mL (≈ 0.314 µM) in [3]; 2 µg/mL (≈ 5.03 µM) in data set [4]; greater than 16 µg/mL in data set [5].

As to `CC(C)OC(=O)[C@H](Cn1ccnc1)NC(=O)c1ccc(-c2ccccc2)s1`, the MIC in data set [1] was 8 µg/mL (≈ 20.9 µM); in [2], 16 µg/mL (≈ 41.7 µM); in data set [3] it was 1 µg/mL (≈ 2.61 µM); in data set [4], 8 µg/mL (≈ 20.9 µM); in [5] it was greater than 16 µg/mL.

Take `CC(C)COC(=O)[C@H](Cn1ccnc1)NC(=O)c1csc(-c2ccccc2)n1`: the minimal inhibitory concentration (MIC) in [1], in data set [2], in [3], in [4] and in [5] was greater than 16 µg/mL each time.

For the compound `CC(C)COC(=O)[C@H](Cn1ccnc1)NC(=O)c1ccc(-c2ccccc2)o1`, the MIC in data set [1] is greater than 16 µg/mL; in data set [2], greater than 16 µg/mL; in data set [3], 4 µg/mL (≈ 10.5 µM); in data set [4] it was greater than 16 µg/mL; in data set [5] it was greater than 16 µg/mL.

On to `CC(C)OC(=O)[C@H](Cn1ccnc1)NC(=O)c1cnc(-c2ccccc2)nc1`, for which the MIC in data set [1] was 1 µg/mL (≈ 2.64 µM); in [2], 8 µg/mL (≈ 21.1 µM); in [3] it was 0.0625 µg/mL (≈ 0.165 µM); in [4] it was 0.25 µg/mL (≈ 0.659 µM); in data set [5], greater than 16 µg/mL.

Regarding `CC(C)OC(=O)[C@H](Cn1ccnc1)NC(=O)c1ccc(-c2ccccc2)o1`, the minimal inhibitory concentration (MIC) in data set [1] is greater than 16 µg/mL; in [2], greater than 16 µg/mL; in [3], 8 µg/mL (≈ 21.8 µM); in data set [4] it was greater than 16 µg/mL; in data set [5] it was greater than 16 µg/mL.

As for `CC(C)OC(=O)[C@H](Cn1ccnc1)NC(=O)c1nc(-c2ccccc2)cs1`, the MIC in data set [1] is greater than 16 µg/mL; in data set [2], 2 µg/mL (≈ 5.2 µM); in data set [3], 0.0625 µg/mL (≈ 0.163 µM); in [4], greater than 16 µg/mL; in data set [5], greater than 16 µg/mL.

Consider `CC(C)OC(=O)[C@H](Cn1ccnc1)NC(=O)c1cc(-c2ccc(F)cc2)on1`, for which the minimum inhibitory concentration (MIC) in [1] stood at 2 µg/mL (≈ 5.18 µM); in [2] it was 2 µg/mL (≈ 5.18 µM); in data set [3] it was 0.0312 µg/mL (≈ 0.0809 µM); in [4], 1 µg/mL (≈ 2.59 µM); in data set [5] it was 8 µg/mL (≈ 20.7 µM).

Consider `CC(C)COC(=O)[C@H](Cn1ccnc1)NC(=O)c1cc(-c2ccc(Br)cc2)on1`, for which the MIC was 0.125 µg/mL (≈ 0.271 µM) in data set [1]; 2 µg/mL (≈ 4.34 µM) in data set [2]; 0.0312 µg/mL (≈ 0.0677 µM) in data set [3]; 0.0312 µg/mL (≈ 0.0677 µM) in [4]; greater than 16 µg/mL in [5].

`CC(C)COC(=O)[C@H](Cn1ccnc1)NC(=O)c1cnc(-c2ccccc2)nc1`: the minimum inhibitory concentration (MIC) in data set [1] is 0.5 µg/mL (≈ 1.27 µM); in [2] it was 2 µg/mL (≈ 5.08 µM); in [3], 0.125 µg/mL (≈ 0.318 µM); in [4] it was 0.25 µg/mL (≈ 0.635 µM); in data set [5] it was greater than 16 µg/mL.

With `Cc1cc(C(=O)N[C@@H](Cn2ccnc2)C(=O)OC(C)C)nn1-c1ccccc1`, the MIC in [1] is greater than 16 µg/mL; in data set [2], greater than 16 µg/mL; in [3], 4 µg/mL (≈ 10.5 µM); in data set [4] it was greater than 16 µg/mL; in data set [5] it was greater than 16 µg/mL.

Consider `CCC(C)n1ncn(-c2ccc(N3CCN(c4ccc(OCC5COC(Cn6cncn6)(c6ccc(Cl)cc6Cl)O5)cc4)CC3)cc2)c1=O` (centres undefined) [ITRACONAZOLE], for which the MIC came to 0.125 µg/mL (≈ 0.177 µM) in data set [1]; 1 µg/mL (≈ 1.42 µM) in [2]; 0.0312 µg/mL (≈ 0.0443 µM) in data set [3]; 0.0312 µg/mL (≈ 0.0443 µM) in [4]; 1 µg/mL (≈ 1.42 µM) in [5].
